ChEMBL document CHEMBL5032510, “Identification of Novel Fused Heteroaromatics-Based MALT1 Inhibitors by High-Throughput Screening to Treat B Cell Lymphoma” (J Med Chem, 2021)
Active and inactive are the calls of the source. No cut-off for these calls is given here.

Key:
[1] = Antiproliferative activity against human HBL1 cells assessed as inhibition of cell growth incubated for 72 hrs by Celltiter-Glo luminescent assay; assay type: functional
How it was run: (§1)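 Exponentially growing cells were seeded at 1 × 10⁴ per 100 μL. HBL-1 and TMD8 were kept in RPMI with 10% FBS, 2 mM glutamine and 10 mM HEPES; OCI-LY1 in Iscove's medium with 20% FBS; all at 37 °C and 5% CO2. Cells were exposed to DMSO or 2-fold serial dilutions from 100 μM for 72 h, in triplicate on one plate. CellTiter-Glo luminescence was read after 1 h. Growth inhibition was calculated against control, accounting for initial cell number, and GI50 was fitted.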

[2] = test system: OCI-Ly1; experiment: Antiproliferative activity against human OCI-Ly1 cells assessed as inhibition of cell growth incubated for 72 hrs by Celltiter-Glo luminescent assay; assay type: functional; how it was run: as §1
[3] = test system: TMD8; experiment: Antiproliferative activity against human TMD8 cells assessed as inhibition of cell growth incubated for 72 hrs by Celltiter-Glo luminescent assay; assay type: functional; how it was run: as §1
[4] = molecular target: T1, Mucosa-associated lymphoid tissue lymphoma translocation protein 1 (Homo sapiens, UniProt Q9UDY8); experiment: Inhibition of N-terminal his-tagged GCN4 leucine zipper fused human MALT1 […] expressed in Escherichia coli using Ac-LVSR-AMC as substrate by HTS assay
T1 sequence (Q9UDY8 whole entry): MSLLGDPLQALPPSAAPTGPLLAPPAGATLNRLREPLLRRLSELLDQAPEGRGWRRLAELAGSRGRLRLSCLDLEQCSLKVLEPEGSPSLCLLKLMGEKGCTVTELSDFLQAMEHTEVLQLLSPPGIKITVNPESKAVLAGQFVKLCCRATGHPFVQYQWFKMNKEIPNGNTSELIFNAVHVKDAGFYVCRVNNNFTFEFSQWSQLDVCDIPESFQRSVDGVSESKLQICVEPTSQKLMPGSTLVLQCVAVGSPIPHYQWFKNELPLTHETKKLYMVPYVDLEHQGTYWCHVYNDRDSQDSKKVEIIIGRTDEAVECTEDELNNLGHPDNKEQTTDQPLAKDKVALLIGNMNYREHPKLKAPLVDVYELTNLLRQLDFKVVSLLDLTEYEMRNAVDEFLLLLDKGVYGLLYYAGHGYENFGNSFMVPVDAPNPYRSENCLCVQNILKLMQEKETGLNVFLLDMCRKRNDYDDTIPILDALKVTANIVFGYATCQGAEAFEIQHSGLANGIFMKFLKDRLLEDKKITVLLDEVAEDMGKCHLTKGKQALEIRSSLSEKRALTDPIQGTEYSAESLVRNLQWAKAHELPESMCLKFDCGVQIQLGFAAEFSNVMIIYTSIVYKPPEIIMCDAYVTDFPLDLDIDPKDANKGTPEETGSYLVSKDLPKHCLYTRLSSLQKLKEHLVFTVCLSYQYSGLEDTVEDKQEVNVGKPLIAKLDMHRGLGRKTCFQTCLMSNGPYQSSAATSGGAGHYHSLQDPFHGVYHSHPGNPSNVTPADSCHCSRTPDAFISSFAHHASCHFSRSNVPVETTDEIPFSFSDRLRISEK

GI50 [2] [µM] | IC50 [4] [µM] | Structure (SMILES) | GI50 [1] [µM] | GI50 [3] [µM] | Activity [2]
36.8 | 5.2 | O=C(NCc1ccco1)c1sc(=S)n2c1[nH]c(=O)c1cc(Br)ccc12 | 13.2 | 16.2 | –
– | 7.4 | O=C(Nc1cc(Cl)cc(Cl)c1)c1sc(=S)n2c1[nH]c(=O)c1ccc(Cl)cc12 | – | – | –
– | > 25 | O=C(Nc1ccc(Cl)c(Cl)c1)c1sc(=S)n2c1[nH]c(=O)c1ccccc12 | – | – | –
21.6 | 12.2 | COC(=O)c1ccc2c(=O)[nH]c3c(C(=O)Nc4ccc(F)cc4F)sc(=S)n3c2c1 | 14.2 | 28.2 | –
– | 13 | Cc1ccc(S(=O)(=O)C2=C(O)C(=O)N(Cc3ccc(F)cc3)C2c2ccc(C(C)C)cc2)cc1 (stereo not drawn) | – | – | –
23 | 3.4 | Cc1ccc2c(c1)c(=O)[nH]c1c(C(=O)Nc3cc(Cl)ccc3C)sc(=S)n12 | 14 | 8 | –
– | 3.2 | CCc1ccccc1NC(=O)c1sc(=S)n2c1[nH]c(=O)c1ccc(C(=O)OC)cc12 | – | – | –
– | > 25 | COc1cccc(NC(=O)c2sc(=S)n3c2[nH]c(=O)c2ccccc23)c1 | – | – | –
– | > 25 | COc1ccc(OC)c(NC(=O)c2sc(=S)n3c2[nH]c(=O)c2ccccc23)c1 | – | – | –
17.1 | 16.1 | O=C(Nc1cccc(F)c1)c1sc(=S)n2c1[nH]c(=O)c1cc(Br)ccc12 | 17.1 | 17.1 | –
– | 14.7 | CCc1ccccc1NC(=O)c1sc(=S)n2c1[nH]c(=O)c1ccccc12 | – | – | –
– | 7.7 | COc1ccccc1NC(=O)c1sc(=S)n2c1[nH]c(=O)c1ccc(Br)cc12 | – | – | –
– | 11.6 | COc1ccc(OC)c(NC(=O)c2sc(=S)n3c2[nH]c(=O)c2cc(F)c(F)cc23)c1 | – | – | –
– | 20.4 | O=C(Nc1ccccc1Cl)c1sc(=S)n2c1[nH]c(=O)c1ccccc12 | – | – | –
– | > 25 | COc1ccc(OC)c(NC(=O)c2sc(=S)n3c2[nH]c(=O)c2cc(OC)c(OC)cc23)c1 | – | – | –
– | > 25 | COc1ccc(OC)c(NC(=O)c2sc(=S)n3c2[nH]c(=O)c2cc(OC)ccc23)c1 | – | – | –
20.7 | 5.2 | COc1ccc(OC)c(NC(=O)c2sc(=S)n3c2[nH]c(=O)c2ccc(Cl)cc23)c1 | 8.2 | 8.4 | –
26 | 6.4 | Cc1ccc(NC(=O)c2sc(=S)n3c2[nH]c(=O)c2cc(Br)ccc23)c(C)c1 | 17 | 10 | –
– | 5.2 | CCc1ccccc1NC(=O)c1sc(=S)n2c1[nH]c(=O)c1cc(F)c(F)cc12 | – | – | –
12.1 | 3.8 | COc1ccc(OC)c(NC(=O)c2sc(=S)n(-c3cccc(F)c3)c2NC(=O)CCl)c1 | 1.6 | 1.5 | –

GI50 [2] [µM] | IC50 [4] [µM] | Structure (SMILES) | GI50 [1] [µM] | GI50 [3] [µM] | Activity [2]
– | 12.3 | CC(C)c1ccc(S(=O)(=O)Nc2ccc(N3CCC(Cc4ccccc4)CC3)cc2C(=O)O)cc1 | – | – | –
– | 12 | Cc1ccccc1C1CCN(c2ccc(NC(=O)c3ccc(Cl)cc3)c(C(=O)O)c2)C1 (stereo not drawn) | – | – | –
– | 4.4 | O=C(Nc1cccc(Cl)c1[N+](=O)[O-])c1sc(=S)n2c1[nH]c(=O)c1ccc(Cl)cc12 | – | – | –
– | > 25 | COc1ccccc1NC(=O)c1sc(=S)n2c1[nH]c(=O)c1ccccc12 | – | – | –
– | > 25 | COc1ccc(OC)c(NC(=O)c2sc(=S)n3c2[nH]c(=O)c2ccc(OC)cc23)c1 | – | – | –
– | > 25 | COc1ccc(NC(=O)c2sc(=S)n3c2[nH]c(=O)c2ccccc23)cc1 | – | – | –
12.9 | 6.9 | COc1ccc(OC)c(NC(=O)c2sc(=S)n3c2[nH]c(=O)c2cc(Br)ccc23)c1 | 11.7 | 11 | –
15 | 14.5 | COC(=O)c1ccc2c(=O)[nH]c3c(C(=O)Nc4ccccc4C)sc(=S)n3c2c1 | 13.1 | 15 | –
16.1 | 12.8 | COc1cccc(CNC(=O)c2sc(=S)n3c2[nH]c(=O)c2cc(Br)ccc23)c1 | 16.1 | 16.1 | –
23.7 | 14.9 | O=C(O)c1cccc(NC(=O)c2sc(=S)n3c2[nH]c(=O)c2cc(Br)ccc23)c1 | 12.4 | 23.7 | –
– | 21.1 | Cc1ccc2c(c1)c(=O)[nH]c1c(C(=O)Nc3ccccc3C)sc(=S)n12 | 24.7 | 24.7 | –
– | 6 | COc1ccccc1CNC(=O)c1sc(=S)n2c1[nH]c(=O)c1cc(Cl)ccc12 | 40 | 40 | inactive
21 | 6.7 | O=C(Nc1ccc([N+](=O)[O-])cc1)c1sc(=S)n2c1[nH]c(=O)c1ccccc12 | 14.3 | 4 | –
– | > 25 | O=C(Nc1ccccc1)c1sc(=S)n2c1[nH]c(=O)c1ccccc12 | – | – | –
11.8 | 5.5 | COc1ccc(OC)c(NC(=O)c2sc(=S)n(-c3cccc(C#N)c3)c2NC(=O)CCl)c1 | 1.7 | 1.6 | –
– | 2.5 | COC(=O)c1ccc2c(=O)[nH]c3c(C(=O)Nc4cc(Cl)cc(Cl)c4)sc(=S)n3c2c1 | – | – | –
– | 17 | COc1ccc(OC)c(NC(=O)c2sc(=S)n3c2[nH]c(=O)c2ccc(F)cc23)c1 | – | – | –
25.6 | 4.7 | CCOc1ccc(OCC)c(NC(=O)c2sc(=S)n3c2[nH]c(=O)c2ccc(Cl)cc23)c1 | 12.1 | 12.1 | –
– | 4.3 | COC(=O)c1ccc2c(=O)[nH]c3c(C(=O)Nc4ccc([N+](=O)[O-])cc4)sc(=S)n3c2c1 | – | – | –
– | 18.8 | COc1ccc(OC)c(NC(=O)c2sc(=S)n3c2[nH]c(=O)c2ccc(Br)cc23)c1 | – | – | –

GI50 [2] [µM] | IC50 [4] [µM] | Structure (SMILES) | GI50 [1] [µM] | GI50 [3] [µM] | Activity [2]
13 | 7 | COc1ccc(OC)c(NC(=O)c2sc(=S)n(-c3ccc(Cl)cc3)c2NC(=O)CCl)c1 | 1.5 | 1 | –
– | > 25 | O=C(Nc1ccc(Cl)cc1)c1sc(=S)n2c1[nH]c(=O)c1ccccc12 | – | – | –
23 | 6.1 | COc1ccccc1NC(=O)c1sc(=S)n2c1[nH]c(=O)c1cc(Cl)ccc12 | 17 | 17 | –
30 | 2.3 | O=C(NCc1ccccc1Cl)c1sc(=S)n2c1[nH]c(=O)c1cc(Br)ccc12 | 19 | 15 | –
18.6 | 5.1 | COC(=O)c1ccc2c(=O)[nH]c3c(C(=O)Nc4ccc(Cl)cc4)sc(=S)n3c2c1 | 14.8 | 4.4 | –
12.4 | 5.53 | O=C(Nc1cccc(F)c1)c1sc(=S)n2c1[nH]c(=O)c1ccc(Cl)cc12 | 16.8 | 16.8 | –
– | 3 | COC(=O)c1ccc2c(=O)[nH]c3c(C(=O)Nc4cccc(Cl)c4[N+](=O)[O-])sc(=S)n3c2c1 | – | – | –
28.1 | 3.2 | COc1ccc(OC)c(NC(=O)c2sc(=S)n3c2[nH]c(=O)c2cc(Cl)ccc23)c1 | 14 | 12.4 | –
13.4 | 4.1 | CSc1ccc2c(c1)N(CCC1CCCCN1C)c1ccccc1S2 (stereo not drawn) [THIORIDAZINE] | 6.6 | 5.9 | –
48 | 3.6 | Cc1ccc(Cl)cc1NC(=O)c1sc(=S)n2c1[nH]c(=O)c1cc3c(cc12)OCO3 | 32 | 12 | –
12.7 | 4.6 | COc1ccc(OC)c(NC(=O)c2sc(=S)n(-c3cccc(Br)c3)c2NC(=O)CCl)c1 | 1.8 | 1.2 | –
34 | 6.4 | COC(=O)c1ccc2c(=O)[nH]c3c(C(=O)Nc4ccc(-c5ccccc5)cc4)sc(=S)n3c2c1 | 16 | 23 | –
– | 12.8 | COc1cccc(CNC(=O)c2sc(=S)n3c2[nH]c(=O)c2cc(Cl)ccc23)c1 | 28.2 | 21.6 | –
– | 4.4 | CCc1ccccc1NC(=O)c1sc(=S)n2c1[nH]c(=O)c1cc(Br)ccc12 | – | – | –
– | 11 | Cc1ccccc1NC(=O)c1sc(=S)n2c1[nH]c(=O)c1ccc(Cl)cc12 | – | – | –
– | 6.9 | COC(=O)c1ccc2c(=O)[nH]c3c(C(=O)Nc4ccc(Cl)c(Cl)c4)sc(=S)n3c2c1 | – | – | –
– | > 25 | CCc1ccc(NC(=O)c2sc(=S)n3c2[nH]c(=O)c2ccccc23)cc1 | – | – | –
– | 5.1 | CCc1ccccc1NC(=O)c1sc(=S)n2c1[nH]c(=O)c1ccc(Cl)cc12 | – | – | –
– | 2.6 | O=C(Nc1ccc([N+](=O)[O-])cc1)c1sc(=S)n2c1[nH]c(=O)c1ccc(Cl)cc12 | – | – | –
